Experimental data gathered from unrelated publications.
Protocols differ between the studies behind these lines.
Cell line: L02
Effect on: cell growth or viability

| SMILES | test | setting | IC50 [µM] |
| --- | --- | --- | --- |
| Oc1c(Br)cc(Br)c2cccnc12 | MTT | 48 h | > 100 |
| Cc1cc(Oc2ccc(NC(=O)c3cc(-c4cccs4)no3)cc2F)c2nncn2n1 | MTT |  | > 50 |
| COc1ccc(NC(=O)Nc2ccc(OCc3nccc(OC)c3OC)cc2)cc1 | MTT | 72 h | > 100 |
| Cc1cc(Oc2ccc(NC(=O)c3sc(-c4ccncc4)nc3C)cc2)n2ncnc2n1 | MTT |  | > 50 |
| Cc1c(OCC(F)(F)F)ccnc1COc1ccc(NC(=O)Nc2ccc(Cl)c(C(F)(F)F)c2)cc1 | MTT | 72 h | > 100 |
| COc1cc(C2Oc3cc([C@H]4Oc5cc(O)cc(O)c5C(=O)[C@@H]4O)ccc3OC2CO)ccc1O (stereo partly shown) | CCK-8 | 72 h | > 300 |
| Oc1c(I)cc(I)c2cccnc12 | MTT | 48 h | 71 |
| COCCCOc1ccnc(COc2ccc(NC(=O)Nc3ccc(Cl)cc3)cc2)c1C | MTT | 72 h | > 100 |
| Cc1cc(Oc2ccc(NC(=O)c3sc(-c4ccccn4)nc3C)cc2)c2nncn2n1 | MTT |  | > 50 |
| COc1ccnc(-c2cc(OC)ccn2)c1 | MTT | 48 h | > 50 |
